Compound activity deposited in PubChem by several laboratories.
A selection: hits, their analogues and other compounds. The true share with any hit is near 4.9%.
STAT3 inh = IL-6 driven STAT3 reporter inhibitors, primary screen, U3A cells, luciferase, luminescence, MLSCN library; inhibition, % at 5.5 µM; IL-6 STAT3-luciferase reporter; host cell line lacks STAT1; 0.89% of 190,000 active; AID 862, 2007;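 active means inhibition above the mean inhibition across all screened compounds plus 3 SD, cut at about 44% in these data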;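 further: 0% = DMSO only wells and 100% = 100 µM nifuroxazide control wells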
APP 5'UTR act = activators of APP 5'UTR luciferase reporter, primary screen, SH-SY5Y cells | AID 1276, 2008 | activation, % at 2 µM | 1% of 190,000 active | SH-SY5Y APP 5'UTR luciferase reporter, luminescence; zero percent = DMSO vehicle wells;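 active means activation above a set limit, based on mean plus 3 SD of controls, cut at about 140% in these data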
STAT1 blocker = STAT1 signaling inhibitors, primary screen, cell-based, HTS, luciferase reporter; 0.35% of 200,000 active; inhibition, % at 5.5 µM; NIH 3T3 STAT1-luciferase reporter, IFN-gamma, luminescence;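 active means inhibition above a set limit, the mean inhibition across all tested compounds plus 3 SD, cut at about 34% in these data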;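 further: 0% = IFN-gamma with DMSO and 100% = IFN-gamma with 300 µM nifuroxazide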
NF-kB neuron act = activators of NF-kB expression in neurons, primary screen, cell-based, HTS; human neuronal cells, NF-kB reporter expression; active compounds read high; fold change at 12.5 µM; 1.6% of 190,000 active; AID 1239, 2008; in the data active means fold change above about 3.3
STAT3 activator = IL-6 driven STAT3 reporter potentiators, primary screen, U3A cells, luciferase, luminescence, MLSCN library | IL-6 STAT3-luciferase reporter; 100% = signal with IL-6 EC80 alone | activation (% of control), % at 5.6 µM | 0.91% of 190,000 active;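 active means activation above the screen-wide mean of compound activation plus 3 SD, cut at about 130% in these data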;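 further: 0% = background luminescence of wells with medium and substrate only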
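Test system: STAT3-luciferase reporter U3A cells; Detection: reporter luminescence signal; Times: 1 h compound pre-exposure, 6 h IL-6 stimulation, 37 °C; Benchmarks: IL-6-only high control; Also added: IL-6 stimulus at 33 ng/mL final.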
STAT1 act = STAT1 signaling activators, primary screen, cell-based, HTS, luciferase reporter | NIH 3T3 STAT1-luciferase reporter, IFN-gamma, luminescence; 100% = IFN-gamma alone, no compound | activation (% of control), % at 5.5 µM | 2.6% of 200,000 active;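 active means activation above the screen-wide mean activation plus 3 SD, cut at about 130% in these data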;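 further: raw ratio to IFN-gamma control signal so 100% means no change and 0% no light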
Starred values were filed as active, the others as inactive; . = not tested or not shown.

SMILES	STAT3 inh	APP 5'UTR act	STAT1 blocker	NF-kB neuron act	STAT3 activator	STAT1 act
FC(F)Oc1ccccc1/C=N/n1cnc2ccccc21	-11	39	-37	1.8	117	134*
C=CCNC(=O)c1ccccc1NC(=O)c1ccccc1N(C)S(C)(=O)=O	6	15	-2	0.98	101	101
CCN(CC)C(=O)CSc1nc(C)cc(C)n1	4	4	3	0.98	99	95
O=c1[nH]c(-c2cccnc2)nc2sc(-c3ccccc3)cc12	11	-75	-19	0.97	93	114
O=S(=O)(c1ccc(Cl)cc1)c1snnc1-c1ccccc1	23	-96	1	6.4*	84	99
Oc1ccc(Nc2nc(-c3ccc4ccccc4c3)cs2)cc1	8	-2	-9	2.8	95	109
C(=N\Nc1nc(-c2ccccc2)cs1)/c1cccs1	-14	47	-54	7.4*	122	145*
COc1ccc(-c2nc(CCNC(=O)c3cccs3)cs2)cc1	34	-6	8	0.94	78	93
COC(=O)c1ccc(NC(=O)C2CCCO2)cc1 (configuration not stated)	23	11	0	1.6	88	100
COc1ccc(Cl)cc1-c1nc(SCC(=O)NCCN2C(=O)CSC2=O)n[nH]1	0	1	3	1.1	99	98
O=C(Nc1ccc(SC(F)F)cc1)c1ccc(F)cc1	20	107	-39	4.7*	84	137*
CC(=O)OC(/C(O)=C(\C#N)c1nc2ccccc2[nH]1)c1ccccc1 (configuration not stated)	28	18	0	3.6*	80	100
C=CCn1c(SC)nc2sc3c(c2c1=O)CCc1ccccc1-3	-22	13	-9	1.9	115	108
Cc1ccc(-c2nnn3c2nc(NCCc2ccc(S(N)(=O)=O)cc2)c2ccccc23)cc1	-27	-4	4	0.87	123	96
Cc1cc(/C=C(\C#N)C(=O)Nc2ccccc2)c(C)n1-c1cccnc1	-14	83	-36	1.5	110	133*
Cc1ccc(-n2nnc3ccccc3c2=O)cc1C	4	86	-35	2.1	102	134*
Cc1ccc(C2=NCN(c3ccc(C(=O)O)cc3)C(=S)N2)cc1	-5	28	-37	1.8	106	136*
O=C(O)CNC(=O)c1ccccc1Br	5	-2	0	1.1	101	100
Cc1ccc(OCC(=O)Nc2cccc(-c3nnc(-c4ccccc4)o3)c2)c(C)c1	16	-5	-35	0.95	90	132*
c1ccc(-n2ncc3c(NCCN4CCOCC4)ncnc32)cc1	-3	30	-36	1.8	106	133*
COc1cccc(-c2cc(C(=O)Nc3ccccc3SC)no2)c1	12	50	-32	1.3	98	129*
O=C1c2ccccc2-c2nc3ccccc3nc21	-8	11	-35	1.5	104	132*
CC(=O)Nc1ccc(S(=O)(=O)Nc2cccc(-c3nc4ccccc4o3)c2)cc1	27	2	0	0.95	82	100
Cc1ccc2c(c1)NCC(C(=O)NCc1ccccc1)O2 (configuration not stated)	2	-10	3	1.3	98	98
O=C(Nc1ccc(F)cc1)N1CCN(c2nc3ccccc3s2)CC1	46*	-11	7	1.1	63	93
SMILES	STAT3 inh	APP 5'UTR act	STAT1 blocker	NF-kB neuron act	STAT3 activator	STAT1 act
CC1CN(C(=O)COC(=O)c2nn(-c3ccccc3)c(=O)c3ccccc23)CC(C)O1 (configuration not stated)	-3	-7	9	1.1	104	91
Nc1cc(-c2ccc(Cl)cc2)nn1-c1ccccc1	11	88	-51	2.6	91	149*
CN(C)c1ccc(/C=N/N=C2/NC(=O)/C(=C/c3ccc([N+](=O)[O-])cc3)S2)cc1	41	6	35*	0.8	73	69
O=C(COC(=O)c1ccc(Cl)c(S(=O)(=O)N2CCCCC2)c1)NCC1CCCO1 (configuration not stated)	4	0	12	1.1	102	89
C#CC(=O)N(c1cc(OC)ccc1OC)C(C(=O)NC1CCCC1)c1cccs1 (configuration not stated)	114*	-11	75*	0.17	11	33
Clc1ccc(OCCSc2ncccn2)cc1	-7	102	-34	3.2	103	131*
CCN(CC)S(=O)(=O)c1cc(NC(=O)COC(=O)CCC(=O)c2ccc(F)cc2)ccc1C	-5	-3	-3	1.1	105	102
CC(=O)N1[C@H](Cc2ccccc2)C=C[C@]1(C)C(=O)NCc1ccccn1	-6	-12	3	1.3	103	98
Cc1cc(C)cc(NC(=O)CSc2nnc(-c3ccccc3C)o2)c1	26	41	5	4.2*	84	95
COc1cc(NC(=O)CSc2nc3ccccc3cc2C)c(C(=O)O)cc1OC	-1	5	1	8.7*	99	99
O=C(N/N=C/c1cc2c(cc1Cl)OCO2)c1ccccn1	18	23	-38	.	93	134*
CCC(=O)N/C(N)=N/c1nc(C)c2cc(OC)ccc2n1	-21	27	-36	1.5	122	134*
COc1ccc(-c2cc3nc4n(c(=O)c3s2)CCC4)cc1	92*	160*	65*	1.1	20	40
COC(=O)CSCC(=O)Nc1nnc(-c2cccc(C)c2)s1	15	7	14	1.1	89	86
Cn1cc(CN2CCCC(C(=O)c3nccn3C)C2)c(-c2cccc(Cl)c2)n1 (configuration not stated)	10	4	4	0.99	102	96
COc1ccc(C(=O)OCC(=O)c2ccc(C3CCCCC3)cc2)cc1	39	25	4	1.1	70	97
O=C(COC(=O)c1ccccc1S(=O)(=O)N1CCCCC1)NCC(F)(F)F	4	1	0	1.1	99	100
Cc1ccc(-c2nc(-c3ccc(Cl)cc3)sc2CC(=O)O)c(C)c1	9	3	-1	1.5	97	101
Oc1ccc(/C=N/NC2=NCCCCC2)cc1	-5	-2	-4	1.3	104	104
Cc1cc(/C=N/NC(N)=S)c(C)n1-c1cccc(Cl)c1	11	-8	-1	1.1	97	99
